Test results: ChEMBL document CHEMBL1125306, “5,10-Methylenetetrahydro-5-deazafolic acid and analogues: synthesis and biological activities” (J Med Chem, 1992)

How the values were obtained:
Dihydrofolate reductase [1] = target: T1, Dihydrofolate reductase (Homo sapiens, UniProt P00374); assay: Compound was evaluated for the inhibition of recombinant human Dihydrofolate reductase (DHFR); no inhibition
T1 sequence (P00374 whole entry): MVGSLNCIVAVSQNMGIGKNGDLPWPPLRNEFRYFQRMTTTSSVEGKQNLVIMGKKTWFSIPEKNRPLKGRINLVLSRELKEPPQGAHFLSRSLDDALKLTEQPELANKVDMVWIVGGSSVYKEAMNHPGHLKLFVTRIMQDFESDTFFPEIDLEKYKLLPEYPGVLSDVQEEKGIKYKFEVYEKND

Manca [2] = assay: Compound was evaluated for the inhibition of Manca human lymphoma cell growth; assay type: functional, cell-based
Outline: (§1)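 Manca human lymphoma cells grown in RPMI medium with 10% fetal calf serum. Growth was estimated by tetrazolium reduction.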

Thymidylate synthase [3] = target: T2, Thymidylate synthase (Lactobacillus casei, UniProt P00469); assay: Compound was evaluated for the inhibition of Lactobacillus casei thymidylate synthase; parameters: species or system Lacticaseibacillus casei
T2 sequence (P00469 whole entry): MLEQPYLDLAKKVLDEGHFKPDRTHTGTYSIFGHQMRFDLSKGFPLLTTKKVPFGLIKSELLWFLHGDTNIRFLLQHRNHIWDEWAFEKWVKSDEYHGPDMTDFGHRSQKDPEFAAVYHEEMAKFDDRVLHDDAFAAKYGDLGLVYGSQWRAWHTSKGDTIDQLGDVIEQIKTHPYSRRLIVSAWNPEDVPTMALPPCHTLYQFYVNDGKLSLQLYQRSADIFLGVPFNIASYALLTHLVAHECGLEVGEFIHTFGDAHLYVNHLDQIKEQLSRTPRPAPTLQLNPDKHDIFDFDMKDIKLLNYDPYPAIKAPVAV

[4] = target: GAR formyltransferase (Lactobacillus casei); assay: Compound was evaluated for the inhibition of Glycinamide ribonucleotide formyl transferase (GAR) with formyl (6R) tetrahydrofolate as substrate
Dihydrofolate reductase [5] = target: Dihydrofolate reductase (Lactobacillus casei, UniProt P00381); assay: Compound was evaluated for the inhibition of Lactobacillus casei DHFR; parameters: species or system Lacticaseibacillus casei
Dihydrofolate reductase [6] = target: T1, Dihydrofolate reductase; assay: Compound was evaluated for the inhibition of recombinant human Dihydrofolate reductase (DHFR)
[7] = target: T3, Dihydrofolate reductase (Homo sapiens) (UniProt P00374); assay: Percent inhibition against human DHFR; conditions: concentration not given here
T3 sequence (whole entry): T1 sequence (P00374 whole entry)

Manca [8] = assay: Compound was evaluated for the inhibition of Manca human lymphoma cell growth; no inhibition; assay type: functional, cell-based; outline: as §1
Thymidylate synthase [9] = target: Thymidylate synthase (Homo sapiens, UniProt P04818); assay: Compound was evaluated for the inhibition of recombinant human thymidylate synthase
Chain of Thymidylate synthase (Homo sapiens, UniProt P04818) (P04818 whole entry): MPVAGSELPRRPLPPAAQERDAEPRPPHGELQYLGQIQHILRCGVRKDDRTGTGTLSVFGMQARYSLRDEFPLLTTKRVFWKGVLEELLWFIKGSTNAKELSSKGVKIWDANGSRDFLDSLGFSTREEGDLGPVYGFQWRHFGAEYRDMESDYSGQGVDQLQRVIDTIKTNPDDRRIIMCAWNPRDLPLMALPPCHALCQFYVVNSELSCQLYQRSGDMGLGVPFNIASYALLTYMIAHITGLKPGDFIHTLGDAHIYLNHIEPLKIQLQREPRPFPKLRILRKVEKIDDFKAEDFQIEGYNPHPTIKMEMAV

Chain of Dihydrofolate reductase (Lactobacillus casei, UniProt P00381) (P00381 whole entry): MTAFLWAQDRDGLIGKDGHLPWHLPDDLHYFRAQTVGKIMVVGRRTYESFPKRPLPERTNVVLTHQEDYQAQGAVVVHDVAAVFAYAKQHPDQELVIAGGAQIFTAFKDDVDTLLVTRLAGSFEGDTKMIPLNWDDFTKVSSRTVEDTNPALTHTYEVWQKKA

SMILES	IC50 (Dihydrofolate reductase [1])	IC50 (Manca [2])	IC50 (Thymidylate synthase [3])	IC50 [4]	IC50 (Dihydrofolate reductase [5])	IC50 (Dihydrofolate reductase [6])	inhibition [7]	IC50 (Manca [8])	IC50 (Thymidylate synthase [9])
Cc1c2cnc3nc(N)nc(O)c3c2c(C)n1C	> 95 µM	> 10 µM	95 µM	> 95 µM	–	–	–	–	–
Nc1nc(O)c2c(n1)NCC1CN(c3ccc(C(=O)NC(CCC(=O)O)C(=O)O)cc3)CC21 (stereo not drawn)	–	–	–	–	5 µM	> 40 µM	34%	> 20 µM	> 40 µM
Nc1nc(O)c2c(ncc3cn(-c4ccc(C(=O)NC(CCC(=O)O)C(=O)O)cc4)cc32)n1 (stereo not drawn)	–	42 µM	> 100 µM	–	–	> 80 µM	23%	–	–
